# Many of the other results were omitted from the sample, so hits are more common in it than they were.
# Lung fibro prol – blocks proliferation of human lung fibroblasts | LL 47 human lung fibroblast viability, ATP luminescence; stronger effect = lower value | viability, % at 10 µM | hit rate 1.1% among 85,000;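 active means viability at or below 50% in the single dose screen; inactive means viability above 50%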;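 further: compound exposure lasted 72 h before the ATP readout; 100% = median luminescence of untreated cell-only wells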
#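 Benchmarks: Cell-only wells, no compound | Test system: LL 47 human lung fibroblasts, passage 12 or lower | Input: 1,150 cells/well | Measured by: CellTiter-Glo luminescence measuring cellular ATP | Medium: IMEM, 15% FBS supplement | Schedule: Overnight attachment after seeding, then 72 h compound exposure at 37 °C | Doses: Compound addition at 0.1% DMSO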
# HCT116 PTEN-null – PTEN-deleted cell growth suppression; HCT116 PTEN-null viability, CellTiter-Glo, 60 h; stronger effect = lower value; viability, % at 10 µM; hit rate 1.2% among 140,000; AID 827;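 active means viability at or below a set limit, 4 SD under the median of all tested compounds, cut at about 3.7% in these data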;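 further: PTEN knockout HCT116 line with beta catenin targeted HCT116 as companion control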
# bCat KO growth – beta-catenin-lacking colon tumor cell growth suppression. HCT116 beta-catenin knockout viability, CellTiter-Glo, 60 h; stronger effect = lower value. viability, % at 10 µM. hit rate 1.5% among 140,000. AID 818;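 active means viability at or under a set limit, the compound median less 4 SD, cut at about 6% in these data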;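 further: 0% = Hyamine 1622 control at 20 µM and 100% = untreated cell control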
# HUVEC inhibit – human endothelial cell proliferation inhibition; HUVEC proliferation, CellTiter-Glo luminescence, 72 h; stronger effect = lower value; viability, % at 10 µM (by protocol); hit rate 1.1% among 86,000;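 active means viability at or below 30%; inactive means viability above 30%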;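 further: 100% = median luminescence of DMSO-only cell control wells on each plate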
# H69AR growth 86K – blocks growth of human H69AR lung tumor cells; H69AR lung tumor viability, ATP luminescence, 72 h; stronger effect = lower value; hit rate 6% among 85,000; viability, % at 10 µM; AID 598;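 active means viability at or below 40%; inactive means viability above 40%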;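 further: multidrug resistant small cell line overexpressing MRP-1 efflux transporter; 100% = mean luminescence of untreated control wells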
# Starred values were filed as active, the others as inactive; / = no result shown.
SMILES,Lung fibro prol,HCT116 PTEN-null,bCat KO growth,HUVEC inhibit,H69AR growth 86K
Cc1ccc(OCCn2c(NC(=O)c3ccco3)nc3ccccc32)cc1,56.5,67.9,63.8,54.8,26.4*
CCOC(=O)N1CC=C2C(C#N)=C(N)C(C#N)(C#N)[C@H](c3ccc(OC(C)C)c(OCC)c3)[C@H]2C1,90.7,80.8,88.8,79.0,36.7*
O=c1[nH]c2ccccc2n1CCCSc1cnc2ccccc2n1,94.7,68.4,79.4,78.9,38.3*
Cc1nnc2sc(-c3ccc(NC(=O)c4cccnc4)cc3)nn12,102.7,/,/,98.7,10.1*
Nc1ccc(-n2nncc2-c2ccc(Cl)cc2)cc1,/,89.0,92.8,/,/
Cn1cc([N+](=O)[O-])c(C(=O)Nc2cc(Oc3cccnc3)cc([N+](=O)[O-])c2)n1,/,0.3*,1.6*,/,/
COc1cc(C(=O)N[C@H](C(=O)NC(C)C23CC4CC(CC(C4)C2)C3)C(C)C)cc(OC)c1OC (some centres not stated),47.7*,77.0,70.0,44.4,41.9
COc1ccc(Br)cc1/C=C/C(=O)c1ccc(NC(C)=O)cc1,/,1.3*,4.9*,/,/
COc1ccc(NC(=O)/C=C/c2cc(Br)ccc2OC)cc1,/,69.7,72.1,/,/
Cc1ccc2oc3c(c(=O)c2c1)C(c1cccc(Br)c1)N(Cc1ccco1)C3=O (configuration not stated),10.5*,28.2,56.4,55.6,3.1*
Cc1cc(C)n(-c2ccc3cccc(NS(C)(=O)=O)c3n2)n1,26.3*,5.2,3.6*,22.6*,20.7*
COc1ccc(C(=O)Nc2ccc(NC(=O)c3cccs3)cc2)cc1Cl,/,98.7,87.2,/,/
Cc1ccc(S(=O)(=O)Cn2nnnc2C(C(C)C)N2CCN(c3nc4ccccc4s3)CC2)cc1 (configuration not stated),92.3,75.7,68.2,85.3,26.7*
Cc1cccc(CN2CCCC(C(=O)N3CCc4ccccc4C3)C2)c1 (configuration not stated),104.1,77.8,83.0,99.2,58.7
Cc1ccc(NC(=O)c2ccc(NCc3ccco3)c([N+](=O)[O-])c2)cc1Cl,/,87.8,84.8,/,/
CCOC(=O)COc1ccc(/C=C/[N+](=O)[O-])c(OCC(=O)OCC)c1,/,1.9*,4.0*,/,/
COc1ccc(-c2nc3c(c(=O)n(C)c(=O)n3C)n2CC2CC(c3ccccc3)=NO2)cc1OC (configuration not stated),103.0,/,/,75.3,6.3*
N#CC1=C(N)NC(SCc2ccc(Cl)cc2)=C(C#N)C12CCCCC2,85.1,48.9,64.0,44.5,13.1*
CCOc1cc(N2CCOCC2)c(OCC)cc1NC(=O)c1ccc(OCc2c(C)noc2C)c(OC)c1,/,86.2,88.0,/,/
COC(=O)c1ccccc1NC(=O)Cn1c(-c2nonc2N)nc2ccccc21,47.0*,18.5,16.4,22.5*,8.2*
Cc1ccc(C(=O)Nc2ncc(C)s2)o1,103.7,73.1,76.7,77.5,79.9
COc1ccc(OC)c(N=c2oc3c(OC)cccc3cc2C(=O)NCc2ccco2)c1,91.7,/,/,94.1,87.9
Cc1ccc(OC(=S)Nc2ccc(F)cc2)cc1,95.0,88.9,92.9,99.2,87.5
Cc1cccc(-c2nnc3n2N=C(c2ccccc2)CS3)c1,90.9,82.9,102.1,97.1,36.0*
CN1CCN(CCCNC(=O)c2cc3c(-c4ccc(Cl)cc4)nn(C)c3s2)CC1,14.2*,1.7*,1.5*,1.9*,4.5*
SMILES,Lung fibro prol,HCT116 PTEN-null,bCat KO growth,HUVEC inhibit,H69AR growth 86K
COc1ccc(N(C(=O)c2ccco2)C(C(=O)NC2CCCCC2)c2cccs2)cc1OC (configuration not stated),103.5,101.8,103.8,115.3,83.6
COc1ccc(/C=C(\C#N)C(=O)OCC(=O)Nc2ccc(C(C)(C)C)cc2)cc1,/,85.4,87.7,/,/
COc1ccc(C2=Nn3c(nnc3-c3ccncc3)SC2)cc1,87.5,73.4,77.5,62.8,61.2
COc1ccc(-n2c(COc3ccc(C)cc3)nnc2SCc2ccc(C#N)cc2)cc1,94.7,57.0,66.1,94.5,86.8
CC1(C)Cc2c(c(N3CCOCC3)nc3sc4c(=O)[nH]cnc4c23)CS1,92.6,84.0,88.5,64.6,42.7
CCc1ccc(OCc2nnc(SCC(=O)Nc3cccc(C(=O)N4CCOCC4)c3)o2)cc1,/,98.1,100.4,/,/
C/C(=N/NC(=O)c1cccs1)c1ccc(NC(=O)COc2ccc(Cl)cc2Cl)cc1,/,2.0*,4.3*,/,/
O=S(=O)(/N=C(/Nc1ccccn1)c1ccc(Cl)cc1)c1ccc(Cl)cc1,/,96.8,96.5,/,/
CC1CCCN(S(=O)(=O)c2ccc(S(=O)(=O)N3CCCN(Cc4ccccc4)C3)cc2)C1 (configuration not stated),85.1,/,/,41.3,31.4*
CCOc1ccccc1-c1nc(-c2ccc(NC(=O)Cc3ccc(OC)cc3)cc2)no1,65.2,101.6,104.8,19.7*,10.6*
Cc1cccc(N2CCN(C(=O)c3ccc4nc(-c5ccco5)c(-c5ccco5)nc4c3)CC2C)c1 (configuration not stated),87.3,9.7,7.7,23.3*,54.4
c1ccc(CN2CCN(c3nc(-c4ccccc4)nc(-n4ccnc4)n3)CC2)cc1,84.0,65.2,65.0,65.2,79.5
COc1ccc(-c2cc(C(F)(F)F)nc(N3CCOCC3)n2)cc1,87.5,88.6,88.9,88.3,81.1
Cc1ccc2c(c1)nnn2C1CCN(S(=O)(=O)c2ccc(C(=O)N(C)C3CCCCC3)cc2)CC1,102.7,49.2,37.7,74.9,31.6*
CCOC(=O)c1c(NC(=O)CN2C(=O)NC3(CCC(CC)CC3)C2=O)sc(C)c1-c1ccc(C)cc1 (configuration not stated),/,78.5,78.5,/,/
COc1ccc(-c2nc(=S)[nH][nH]2)cc1,99.9,94.4,91.1,97.6,77.4
CC(C)N1C(=O)/C(=C\c2nc3ccccc3c(=O)n2-c2ccccc2)c2ccccc21,/,3.1*,6.7,/,/
Clc1ccc(Sc2cc(Cl)c(-c3ccccc3)nn2)cc1,/,75.5,88.1,/,/
COCCOC(=O)c1c(C)nc(SCC(=O)Nc2cccc3ccccc23)c(C#N)c1-c1ccco1,92.5,67.6,61.3,55.8,11.3*
CCn1c(SCC(=O)N/N=C/c2ccc(C)s2)nc2ccccc21,/,16.2,14.4,/,/
Cc1ccc2[nH]c3c(NCCN4CCOCC4)ncnc3c2c1,95.7,88.4,91.7,94.0,61.0
CCC(c1nnnn1Cc1ccccc1)N(Cc1ccco1)Cc1cc2cc(OC)ccc2[nH]c1=O (configuration not stated),84.1,44.6,35.0,74.0,16.2*
Cc1cc(=O)oc2cc(Oc3ccc([N+](=O)[O-])cc3[N+](=O)[O-])ccc12,/,20.3,21.8,/,/
Cc1ccc(C)c(NC(=O)C2=CCN(S(=O)(=O)c3ccc(F)cc3)CC2)c1,/,100.2,92.1,/,/
C=CC[C@@H]1C=C[C@H](O/N=C/c2ccc(C(=O)N3[C@H](c4ccc(C)cc4)[C@@H](C)CC[C@H]3C(=O)OC)cc2)[C@@H](CO)O1,/,48.4,63.4,/,/
SMILES,Lung fibro prol,HCT116 PTEN-null,bCat KO growth,HUVEC inhibit,H69AR growth 86K
CC(=O)Nc1ccc(-c2nnc(SCC(=O)n3c4c(c5ccccc53)CCCC4)n2C)cc1,99.9,111.9,105.5,93.2,35.2*
Cc1ccc(S(=O)(=O)N2CC=C(c3ccc(F)cc3)CC2)cc1,/,80.7,79.0,/,/
COc1ccc(CCNC(=O)Cc2cc(OCc3ccccc3)c(OC)cc2[N+](=O)[O-])cc1OC,/,90.2,88.9,/,/
COC(=O)c1cc(OC)c(OC)cc1NC(=O)c1ccc(C)cc1,94.0,71.0,72.6,68.3,16.2*
O=C(NC1CCCCC1)N1CCCC(c2nc(-c3ccc(S(=O)(=O)N4CCCC4)cc3)no2)C1 (configuration not stated),88.4,63.4,68.7,88.3,34.6*
COc1ccc(Oc2cn[nH]c2-c2ccc(O)cc2O)cc1,96.1,81.5,86.1,85.0,92.2
